Assay results as given in ChEMBL document CHEMBL1817578, “2-({6-[(3R)-3-amino-3-methylpiperidine-1-yl]-1,3-dimethyl-2,4-dioxo-1,2,3,4-tetrahydro-5H-pyrrolo[3,2-d]pyrimidine-5-yl}methyl)-4-fluorobenzonitrile (DSR-12727): a potent, orally active dipeptidyl peptidase IV inhibitor without mechanism-based inactivation of CYP3A” (Bioorg Med Chem, 2011).

Columns and labels:
Salmonella typhimurium = assay: Genotoxicity in Salmonella Typhimurium by Ames test; assay type: toxicity, organism-based; settings: salmonella enterica subsp. enterica serovar typhimurium
[1] = Half life in rat at 1 mg/kg, iv; assay type: ADME, organism-based; set-up: dose 1 mg/kg, route intravenous; settings: in vivo
[2] = AUC in Zucker fatty rat at 3 mg/kg, po after 3 hrs; assay type: ADME, organism-based; set-up: time < 3 hr, dose 3 mg/kg, route oral; settings: plasma
[3] = Volume of distribution at steady state in dog at 1 mg/kg, iv; assay type: ADME, organism-based, Canis lupus familiaris; set-up: dose 1 mg/kg, route intravenous; settings: in vivo, read-out: Vdss
[4] = molecular target: T1, Muscarinic acetylcholine receptor M1 (Homo sapiens, UniProt P11229); assay: Binding affinity to muscarinic receptor 1
T1 sequence (P11229 whole entry): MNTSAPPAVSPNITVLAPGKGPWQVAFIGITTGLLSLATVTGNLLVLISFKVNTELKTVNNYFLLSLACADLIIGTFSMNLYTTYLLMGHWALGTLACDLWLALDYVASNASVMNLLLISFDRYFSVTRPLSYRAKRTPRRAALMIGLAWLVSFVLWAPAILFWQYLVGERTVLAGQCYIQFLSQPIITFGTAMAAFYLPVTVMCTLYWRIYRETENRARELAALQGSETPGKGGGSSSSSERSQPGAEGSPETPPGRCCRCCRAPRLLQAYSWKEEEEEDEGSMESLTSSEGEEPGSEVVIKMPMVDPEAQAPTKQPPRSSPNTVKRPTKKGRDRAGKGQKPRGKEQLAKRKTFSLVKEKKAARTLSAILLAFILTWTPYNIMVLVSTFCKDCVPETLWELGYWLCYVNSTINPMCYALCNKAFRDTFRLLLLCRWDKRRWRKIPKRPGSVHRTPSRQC

[5] = Toxicity in monkey assessed as organ toxicity after 2 weeks repeated dosage; assay type: organism-based, Macaca mulatta; settings: rhesus monkey, in vivo
How it was run: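 2-week repeated-dose toxicity study; rats n = 5 per sex, monkeys n = 1 per sex.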

Dipeptidyl peptidase 9 = Dipeptidyl peptidase 9 (Homo sapiens, UniProt Q86TI2); assay: Inhibition of DPP9
[6] = Oral bioavailability in rat at 3 mg/kg; assay type: ADME, organism-based; settings: in vivo
[7] = Half life in monkey at 3 mg/kg, po; assay type: ADME, organism-based, Macaca mulatta; set-up: dose 3 mg/kg, route oral; settings: rhesus monkey, in vivo
[8] = Cmax in rat at 3 mg/kg, po; assay type: ADME, organism-based; set-up: dose 3 mg/kg, route oral; settings: in vivo

Chain of Dipeptidyl peptidase 9 (Q86TI2 whole entry): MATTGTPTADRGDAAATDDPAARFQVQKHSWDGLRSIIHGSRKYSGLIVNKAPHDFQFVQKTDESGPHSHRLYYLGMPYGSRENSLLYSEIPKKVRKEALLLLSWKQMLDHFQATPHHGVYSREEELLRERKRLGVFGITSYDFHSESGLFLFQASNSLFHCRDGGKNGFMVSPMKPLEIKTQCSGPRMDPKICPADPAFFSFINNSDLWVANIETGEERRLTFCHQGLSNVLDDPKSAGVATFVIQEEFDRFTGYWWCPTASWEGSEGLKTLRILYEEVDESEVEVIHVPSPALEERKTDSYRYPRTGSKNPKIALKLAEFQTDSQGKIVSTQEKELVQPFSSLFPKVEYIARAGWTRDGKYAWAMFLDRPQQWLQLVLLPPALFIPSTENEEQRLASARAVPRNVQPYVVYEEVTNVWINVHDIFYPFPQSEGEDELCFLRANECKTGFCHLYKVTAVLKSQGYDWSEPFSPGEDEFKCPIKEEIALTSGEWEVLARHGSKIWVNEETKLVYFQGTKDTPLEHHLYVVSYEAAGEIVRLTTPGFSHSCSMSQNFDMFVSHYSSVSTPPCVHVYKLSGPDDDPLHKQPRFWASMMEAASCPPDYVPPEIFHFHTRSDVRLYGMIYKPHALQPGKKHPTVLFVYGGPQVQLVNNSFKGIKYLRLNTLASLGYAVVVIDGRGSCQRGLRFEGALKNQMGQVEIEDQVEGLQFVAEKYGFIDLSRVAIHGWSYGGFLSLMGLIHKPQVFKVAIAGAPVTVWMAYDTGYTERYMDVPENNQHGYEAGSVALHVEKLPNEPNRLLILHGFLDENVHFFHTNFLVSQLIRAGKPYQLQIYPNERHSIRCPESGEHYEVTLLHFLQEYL

half-life [1]: 4.1 h | AUC at 3 h [2]: 2170 ng·h/mL | Vd [3]: 5.8 L/kg | IC50 [4]: > 10 µM | IC50 (Dipeptidyl peptidase 9): > 50 µM | bioavailability [6]: 52% | half-life [7]: 15 h | Cmax [8]: 76 ng/mL
SMILES: Cn1c(=O)c2c(cc(N3CCC[C@@](C)(N)C3)n2Cc2cc(F)ccc2C#N)n(C)c1=O
Activity (Salmonella typhimurium): Non-toxic | NOAEL at 336 h [5]: 60 mg/kg/day
